Results from ChEMBL document CHEMBL1154183, “Structure-based optimization of potent and selective inhibitors of the tyrosine kinase erythropoietin producing human hepatocellular carcinoma receptor B4 (EphB4)” (J Med Chem, 2009).
Blank lines part the entries; values can stand above or below the compound they belong to.

How the values were obtained:
[1] = target: Ephrin type-B receptor 3 (Homo sapiens) (UniProt P54753); test: Inhibition of EPHB3 assessed as remaining enzyme activity at 3 uM relative to DMSO
How it was run: (§1)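 Dundee kinase panel, radiometric: [γ-33P]ATP (800 cpm/pmol) at 5, 20 or 50 μM, at or below each kinase's ATP Km; 10 mM magnesium acetate; robotic, room temperature, 30 min. Reactions started with MgATP, stopped with orthophosphoric acid, spotted onto P81 filters. Inhibitor tested at a single concentration; mean % activity of duplicates relative to DMSO control.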

[2] = target: Serine/threonine-protein kinase D1 (Homo sapiens) (UniProt Q15139); test: Inhibition of PKD1 assessed as remaining enzyme activity at 3 uM relative to DMSO
[3] = target: MAP kinase-activated protein kinase 5 (Homo sapiens) (UniProt Q8IW41); test: Inhibition of PRAK assessed as remaining enzyme activity at 3 uM relative to DMSO
[4] = target: RAC-alpha serine/threonine-protein kinase (Homo sapiens) (UniProt P31749); test: Inhibition of PKBalpha assessed as remaining enzyme activity at 3 uM relative to DMSO
How it was run: (§2)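 Radiometric kinase assay run robotically at room temperature for 30 min. Contained 10 mM magnesium acetate and [γ-33P]ATP (800 cpm/pmol) at 5, 20 or 50 μM, chosen per kinase to be at or below its ATP Km. Reactions were started with MgATP, stopped with orthophosphoric acid and spotted onto P81 filters. Result is mean % activity of duplicates at one inhibitor concentration versus DMSO control.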

[5] = target: RAC-beta serine/threonine-protein kinase (Homo sapiens) (UniProt P31751); test: Inhibition of PKBbeta assessed as remaining enzyme activity at 3 uM relative to DMSO; how it was run: as §2
[6] = target: Ribosomal protein S6 kinase alpha-3 (Homo sapiens) (UniProt P51812); test: Inhibition of RSK2 assessed as remaining enzyme activity at 3 uM relative to DMSO
[7] = target: MAP kinase-interacting serine/threonine-protein kinase 2 (Homo sapiens) (UniProt Q9HBH9); test: Inhibition of MNK2 assessed as remaining enzyme activity at 3 uM relative to DMSO; how it was run: as §2
[8] = target: Serine/threonine-protein kinase Sgk1 (Homo sapiens) (UniProt O00141); test: Inhibition of SGK1 assessed as remaining enzyme activity at 3 uM relative to DMSO
[9] = target: Tyrosine-protein kinase BTK (Homo sapiens) (UniProt Q06187); test: Inhibition of BTK assessed as remaining enzyme activity at 3 uM relative to DMSO; how it was run: as §1
[10] = target: Tyrosine-protein kinase CSK (Homo sapiens) (UniProt P41240); test: Inhibition of CSK assessed as remaining enzyme activity at 1 uM relative to DMSO; how it was run: as §1
[11] = target: Tyrosine-protein kinase BTK (Homo sapiens) (UniProt Q06187); test: Inhibition of BTK assessed as remaining enzyme activity at 1 uM relative to DMSO; how it was run: as §1
[12] = target: Ribosomal protein S6 kinase alpha-2 (Homo sapiens) (UniProt Q15349); test: Binding affinity to RSK3 kinase domain 2 C-terminal assessed as percentage of kinase remaining bound to the bead at 1 uM by T7 phage display based binding assay
[13] = target: Serine/threonine-protein kinase Nek11 (Homo sapiens) (UniProt Q8NG66); test: Binding affinity to NEK11 assessed as percentage of kinase remaining bound to the bead at 1 uM by T7 phage display based binding assay
How it was run: (§3)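 Competition binding assay run by a contract lab. Each kinase was expressed as a fusion to T7 phage, full-length for small kinases and catalytic domain for large ones. Phage were mixed with an immobilized known kinase inhibitor on streptavidin magnetic beads and with test compound at a single 1 μM. Kinase/phage still bound to the beads was quantified by qPCR and expressed as % of DMSO control.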

[14] = target: Mitogen-activated protein kinase 9 (Homo sapiens) (UniProt P45984); test: Inhibition of JNK2 assessed as remaining enzyme activity at 1 uM relative to DMSO; how it was run: as §1
[15] = target: Mitogen-activated protein kinase kinase kinase 9 (Homo sapiens) (UniProt P80192); test: Inhibition of MLK1 assessed as remaining enzyme activity at 1 uM relative to DMSO; how it was run: as §2
[16] = target: Proto-oncogene tyrosine-protein kinase receptor Ret (Homo sapiens) (UniProt P07949); test: Binding affinity to RET assessed as percentage of kinase remaining bound to the bead at 1 uM by T7 phage display based binding assay; how it was run: as §3
[17] = target: Fibroblast growth factor receptor 2 (Homo sapiens) (UniProt P21802); test: Binding affinity to FGFR2 assessed as percentage of kinase remaining bound to the bead at 1 uM by T7 phage display based binding assay; how it was run: as §3
[18] = target: Ribosomal protein S6 kinase alpha-3 (Homo sapiens) (UniProt P51812); test: Inhibition of RSK2 assessed as remaining enzyme activity at 1 uM relative to DMSO
[19] = target: Tyrosine-protein kinase ABL2 (Homo sapiens) (UniProt P42684); test: Binding affinity to ABL2 assessed as percentage of kinase remaining bound to the bead at 1 uM by T7 phage display based binding assay; how it was run: as §3
[20] = target: Ephrin type-A receptor 7 (Homo sapiens, UniProt Q15375); test: Inhibition of EphA7 by [gamma33-P]ATP based assay
How it was run: (§4)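 Radiometric [γ-33P]ATP kinase assay against Eph kinases, following a protocol similar to the Mg-acetate/MgATP filter-binding method.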

[21] = target: Serine/threonine-protein kinase Nek6 (Homo sapiens) (UniProt Q9HC98); test: Inhibition of NEK6 assessed as remaining enzyme activity at 1 uM relative to DMSO; how it was run: as §2
[22] = target: LIM domain kinase 1 (Homo sapiens) (UniProt P53667); test: Binding affinity to LIMK1 assessed as percentage of kinase remaining bound to the bead at 1 uM by T7 phage display based binding assay; how it was run: as §3
[23] = target: Tyrosine-protein kinase Srms (Homo sapiens) (UniProt Q9H3Y6); test: Binding affinity to SRMS assessed as percentage of kinase remaining bound to the bead at 1 uM by T7 phage display based binding assay; how it was run: as §3
[24] = target: Serine/threonine-protein kinase 3 (Homo sapiens) (UniProt Q13188); test: Inhibition of MST2 assessed as remaining enzyme activity at 1 uM relative to DMSO; how it was run: as §2
[25] = target: Ephrin type-A receptor 3 (Homo sapiens, UniProt P29320); test: Inhibition of EphA3 by [gamma33-P]ATP based assay; how it was run: as §4
[26] = target: Inhibitor of nuclear factor kappa-B kinase subunit beta (Homo sapiens) (UniProt O14920); test: Inhibition of IKK-beta assessed as remaining enzyme activity at 1 uM relative to DMSO
How it was run: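 Radiometric kinase assay run robotically at room temperature for 30 min, linear in time and enzyme. Conditions: 10 mM magnesium acetate, [γ-33P]ATP (800 cpm/pmol) at 5, 20 or 50 μM per kinase, at or below its ATP Km. Started with MgATP and stopped with orthophosphoric acid, then spotted on P81 filters. Reported as mean % activity of duplicates versus DMSO controls.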

[27] = target: Receptor tyrosine-protein kinase erbB-2 (Homo sapiens) (UniProt P04626); test: Binding affinity to ERBB2 assessed as percentage of kinase remaining bound to the bead at 1 uM by T7 phage display based binding assay; how it was run: as §3
[28] = target: Ribosomal protein S6 kinase alpha-6 (Homo sapiens) (UniProt Q9UK32); test: Binding affinity to RSK4 kinase domain 2 C-terminal assessed as percentage of kinase remaining bound to the bead at 1 uM by T7 phage display based binding assay; how it was run: as §3
Ribosomal protein S6 kinase alpha-6 (Homo sapiens), sequence (Q9UK32 whole entry, the tested form may be a part): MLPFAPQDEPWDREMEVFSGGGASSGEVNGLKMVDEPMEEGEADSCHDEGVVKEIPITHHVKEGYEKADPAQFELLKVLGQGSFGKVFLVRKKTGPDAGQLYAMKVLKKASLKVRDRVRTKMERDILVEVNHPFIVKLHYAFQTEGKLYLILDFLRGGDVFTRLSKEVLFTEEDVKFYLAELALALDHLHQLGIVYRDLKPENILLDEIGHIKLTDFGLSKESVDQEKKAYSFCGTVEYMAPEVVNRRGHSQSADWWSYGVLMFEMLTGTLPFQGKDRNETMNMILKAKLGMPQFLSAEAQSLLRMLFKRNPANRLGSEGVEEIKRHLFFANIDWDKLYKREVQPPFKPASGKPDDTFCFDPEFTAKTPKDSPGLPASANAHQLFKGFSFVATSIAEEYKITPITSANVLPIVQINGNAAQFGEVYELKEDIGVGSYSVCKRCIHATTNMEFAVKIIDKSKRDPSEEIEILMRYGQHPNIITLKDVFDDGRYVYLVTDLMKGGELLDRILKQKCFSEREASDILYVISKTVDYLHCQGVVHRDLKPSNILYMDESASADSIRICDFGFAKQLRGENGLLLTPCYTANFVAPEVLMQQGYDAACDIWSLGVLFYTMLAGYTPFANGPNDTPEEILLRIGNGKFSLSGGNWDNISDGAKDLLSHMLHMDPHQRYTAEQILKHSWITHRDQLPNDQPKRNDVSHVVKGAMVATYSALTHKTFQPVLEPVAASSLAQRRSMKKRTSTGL

Tyrosine-protein kinase BTK (Homo sapiens), sequence (Q06187 whole entry, the tested form may be a part): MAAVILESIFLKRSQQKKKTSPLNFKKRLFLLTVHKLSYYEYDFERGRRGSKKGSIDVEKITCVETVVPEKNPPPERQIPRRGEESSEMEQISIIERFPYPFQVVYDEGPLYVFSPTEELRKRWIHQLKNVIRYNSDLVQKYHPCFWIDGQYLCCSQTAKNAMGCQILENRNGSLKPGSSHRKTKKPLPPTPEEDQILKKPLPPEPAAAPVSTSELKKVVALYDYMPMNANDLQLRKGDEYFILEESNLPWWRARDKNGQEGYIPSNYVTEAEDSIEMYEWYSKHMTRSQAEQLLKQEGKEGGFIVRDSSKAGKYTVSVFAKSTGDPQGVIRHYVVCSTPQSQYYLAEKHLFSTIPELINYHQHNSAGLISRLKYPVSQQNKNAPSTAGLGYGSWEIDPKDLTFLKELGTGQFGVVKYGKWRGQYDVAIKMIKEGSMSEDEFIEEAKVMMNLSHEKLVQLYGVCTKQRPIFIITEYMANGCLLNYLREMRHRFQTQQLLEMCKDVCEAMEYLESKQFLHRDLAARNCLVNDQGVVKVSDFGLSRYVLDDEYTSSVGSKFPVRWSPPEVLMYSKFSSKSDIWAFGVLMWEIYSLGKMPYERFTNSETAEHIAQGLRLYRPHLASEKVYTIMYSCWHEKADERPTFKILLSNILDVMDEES
Ribosomal protein S6 kinase alpha-3 (Homo sapiens), sequence (P51812 whole entry): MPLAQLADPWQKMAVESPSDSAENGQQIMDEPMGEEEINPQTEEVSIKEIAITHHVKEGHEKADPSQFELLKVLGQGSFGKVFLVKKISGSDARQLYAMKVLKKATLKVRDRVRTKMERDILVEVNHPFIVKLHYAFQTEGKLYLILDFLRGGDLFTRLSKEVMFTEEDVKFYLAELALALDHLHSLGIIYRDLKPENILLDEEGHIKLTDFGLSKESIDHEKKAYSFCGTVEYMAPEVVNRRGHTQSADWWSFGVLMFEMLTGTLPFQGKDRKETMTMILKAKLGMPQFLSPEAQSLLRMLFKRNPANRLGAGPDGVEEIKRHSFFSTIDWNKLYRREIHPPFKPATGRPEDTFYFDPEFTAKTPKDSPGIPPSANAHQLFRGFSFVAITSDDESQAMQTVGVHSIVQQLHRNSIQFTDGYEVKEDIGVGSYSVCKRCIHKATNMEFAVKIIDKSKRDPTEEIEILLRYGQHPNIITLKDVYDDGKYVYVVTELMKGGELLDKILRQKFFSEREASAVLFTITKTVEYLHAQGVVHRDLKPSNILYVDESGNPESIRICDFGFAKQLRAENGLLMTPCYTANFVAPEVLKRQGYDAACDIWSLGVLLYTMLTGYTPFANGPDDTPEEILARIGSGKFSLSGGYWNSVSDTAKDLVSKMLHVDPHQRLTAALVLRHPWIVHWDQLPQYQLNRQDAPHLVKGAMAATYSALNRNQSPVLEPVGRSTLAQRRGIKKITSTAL
Fibroblast growth factor receptor 2 (Homo sapiens), sequence (P21802 22-821 limits assumed): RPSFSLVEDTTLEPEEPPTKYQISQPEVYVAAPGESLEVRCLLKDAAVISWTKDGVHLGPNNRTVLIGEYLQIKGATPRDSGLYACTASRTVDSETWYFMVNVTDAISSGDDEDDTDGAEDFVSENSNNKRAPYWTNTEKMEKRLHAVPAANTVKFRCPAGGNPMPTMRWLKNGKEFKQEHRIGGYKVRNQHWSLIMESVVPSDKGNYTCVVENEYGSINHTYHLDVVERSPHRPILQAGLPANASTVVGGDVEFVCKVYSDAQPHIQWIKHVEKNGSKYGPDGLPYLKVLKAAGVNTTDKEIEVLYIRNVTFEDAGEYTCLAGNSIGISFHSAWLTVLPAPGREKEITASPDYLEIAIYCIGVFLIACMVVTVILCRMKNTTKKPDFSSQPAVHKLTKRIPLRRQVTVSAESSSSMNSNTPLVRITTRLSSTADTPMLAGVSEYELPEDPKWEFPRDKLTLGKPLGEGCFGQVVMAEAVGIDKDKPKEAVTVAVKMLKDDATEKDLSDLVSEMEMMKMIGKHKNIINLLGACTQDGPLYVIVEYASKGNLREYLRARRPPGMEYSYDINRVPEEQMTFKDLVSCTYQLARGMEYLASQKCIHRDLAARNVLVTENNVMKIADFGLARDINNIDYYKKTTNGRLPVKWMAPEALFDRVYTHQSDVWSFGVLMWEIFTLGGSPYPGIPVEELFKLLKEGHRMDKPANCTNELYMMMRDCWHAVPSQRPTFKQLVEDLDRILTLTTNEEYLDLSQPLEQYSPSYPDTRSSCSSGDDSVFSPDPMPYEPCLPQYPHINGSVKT
Serine/threonine-protein kinase Nek11 (Homo sapiens), sequence (Q8NG66 whole entry, the tested form may be a part): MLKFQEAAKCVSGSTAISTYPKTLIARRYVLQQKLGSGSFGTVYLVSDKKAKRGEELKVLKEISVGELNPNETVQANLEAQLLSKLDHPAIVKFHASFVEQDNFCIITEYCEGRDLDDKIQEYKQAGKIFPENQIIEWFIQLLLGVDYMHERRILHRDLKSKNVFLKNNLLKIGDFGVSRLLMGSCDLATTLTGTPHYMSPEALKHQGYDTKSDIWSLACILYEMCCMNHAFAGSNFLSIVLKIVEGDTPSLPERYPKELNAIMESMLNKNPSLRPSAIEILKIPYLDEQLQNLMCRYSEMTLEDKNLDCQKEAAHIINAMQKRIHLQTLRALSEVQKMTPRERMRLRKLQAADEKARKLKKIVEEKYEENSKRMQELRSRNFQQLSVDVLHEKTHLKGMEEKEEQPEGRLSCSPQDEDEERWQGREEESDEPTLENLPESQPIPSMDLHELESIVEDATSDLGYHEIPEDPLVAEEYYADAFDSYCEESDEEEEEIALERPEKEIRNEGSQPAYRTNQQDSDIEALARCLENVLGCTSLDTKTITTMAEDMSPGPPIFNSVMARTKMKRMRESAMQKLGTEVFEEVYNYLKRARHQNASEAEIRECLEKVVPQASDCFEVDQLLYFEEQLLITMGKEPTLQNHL
Receptor tyrosine-protein kinase erbB-2 (Homo sapiens), sequence (P04626 whole entry, the tested form may be a part): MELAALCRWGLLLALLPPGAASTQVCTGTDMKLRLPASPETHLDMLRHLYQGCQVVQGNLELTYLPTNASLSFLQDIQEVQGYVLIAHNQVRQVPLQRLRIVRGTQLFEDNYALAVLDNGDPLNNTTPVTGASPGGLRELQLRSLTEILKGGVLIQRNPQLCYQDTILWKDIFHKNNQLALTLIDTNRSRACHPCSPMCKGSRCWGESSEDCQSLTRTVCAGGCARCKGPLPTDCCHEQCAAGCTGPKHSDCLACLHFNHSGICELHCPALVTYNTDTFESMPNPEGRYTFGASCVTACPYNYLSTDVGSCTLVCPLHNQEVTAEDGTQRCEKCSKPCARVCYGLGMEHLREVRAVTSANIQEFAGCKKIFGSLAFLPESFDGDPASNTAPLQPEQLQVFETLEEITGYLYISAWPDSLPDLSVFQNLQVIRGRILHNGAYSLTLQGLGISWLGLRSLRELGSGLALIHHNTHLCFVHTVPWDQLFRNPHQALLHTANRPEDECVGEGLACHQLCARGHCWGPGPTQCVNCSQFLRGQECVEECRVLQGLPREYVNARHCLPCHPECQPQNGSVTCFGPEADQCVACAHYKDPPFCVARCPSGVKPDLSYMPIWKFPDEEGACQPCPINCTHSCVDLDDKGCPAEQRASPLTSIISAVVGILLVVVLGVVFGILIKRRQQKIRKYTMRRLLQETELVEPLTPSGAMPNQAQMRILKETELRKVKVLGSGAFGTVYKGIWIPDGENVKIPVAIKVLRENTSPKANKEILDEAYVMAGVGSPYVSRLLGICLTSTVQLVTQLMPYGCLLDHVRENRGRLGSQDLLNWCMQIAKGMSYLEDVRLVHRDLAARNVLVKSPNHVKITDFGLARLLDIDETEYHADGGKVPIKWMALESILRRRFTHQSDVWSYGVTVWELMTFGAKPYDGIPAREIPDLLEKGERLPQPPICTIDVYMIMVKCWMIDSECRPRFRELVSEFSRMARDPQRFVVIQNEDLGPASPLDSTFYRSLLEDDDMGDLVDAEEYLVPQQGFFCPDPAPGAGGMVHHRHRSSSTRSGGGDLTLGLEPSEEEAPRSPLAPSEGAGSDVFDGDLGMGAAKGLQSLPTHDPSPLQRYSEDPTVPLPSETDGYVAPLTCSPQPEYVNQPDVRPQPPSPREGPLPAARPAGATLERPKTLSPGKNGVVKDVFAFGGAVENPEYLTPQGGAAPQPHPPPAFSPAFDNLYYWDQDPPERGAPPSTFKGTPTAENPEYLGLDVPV

Activity [1]: 28%
Activity [2]: 100%
Activity [3]: 87%
Activity [4]: 97%
Activity [5]: 104%
Activity [6]: 105%
Activity [7]: 85%
Activity [8]: 124%
Activity [9]: 52%
Structure (SMILES): COc1ccccc1-n1c(-c2ccccc2C)cn2c3c(=O)[nH]c(=O)n(C)c3nc12

Activity [10]: 31%
Activity [11]: 33%
Activity [12]: 84%
Activity [13]: 67%
Activity [14]: 94%
Activity [15]: 45%
Activity [16]: 79%
Activity [17]: 94%
Activity [18]: 104%
Activity [19]: 0.75%
IC50 [20]: 1120 nM
Activity [21]: 89%
Activity [22]: 83%
Activity [23]: 18%
Activity [24]: 111%
IC50 [25]: 40 nM
Activity [26]: 86%
Activity [27]: 27%
Activity [28]: 5.8%
Structure (SMILES): COc1ccccc1-n1c(-c2cc(O)ccc2C)cn2c3c(=O)[nH]c(=O)n(C)c3nc12
